From ChEMBL document CHEMBL3407391, “Ether analogues of DPA-714 with subnanomolar affinity for the translocator protein (TSPO)” (Eur J Med Chem, 2015)

Experiments:
Translocator protein [1] = molecular target: T1, Translocator protein (Rattus norvegicus, UniProt P16257); set-up: species or system Wistar, Kidney
C6 = assay: Induction of pregnenolone production in rat C6 cells at 40 uM after 2 hrs by ELISA based steroidogenesis assay relative to control; format: functional
Outline: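 C6 glioma cells grown in DMEM with 10% FBS at 37 °C, 5% CO2, then seeded at 1×10^4 cells/well and washed three times with simple salts medium (HEPES/NaOH pH 7.4, 0.1% BSA). Cells were exposed to compound at 40 μM in salts medium with trilostane (25 μM) and SU 10603 (10 μM) for 2 h at 37 °C, DMSO ≤0.5%. Secreted pregnenolone was measured by ELISA; 6–9 replicates.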

Translocator protein [2] = molecular target: Translocator protein (Homo sapiens, UniProt P30536); assay: Inhibition of human TSPO
Translocator protein [3] = molecular target: T1, Translocator protein; assay: Inhibition of rat TSPO

T1 sequence (P16257 whole entry, looked up): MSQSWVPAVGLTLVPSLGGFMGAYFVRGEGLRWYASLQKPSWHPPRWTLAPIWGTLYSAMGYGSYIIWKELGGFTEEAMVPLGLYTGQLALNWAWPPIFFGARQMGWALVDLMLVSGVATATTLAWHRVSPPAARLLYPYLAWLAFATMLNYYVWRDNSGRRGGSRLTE
Translocator protein (Homo sapiens, UniProt P30536), sequence (P30536 whole entry): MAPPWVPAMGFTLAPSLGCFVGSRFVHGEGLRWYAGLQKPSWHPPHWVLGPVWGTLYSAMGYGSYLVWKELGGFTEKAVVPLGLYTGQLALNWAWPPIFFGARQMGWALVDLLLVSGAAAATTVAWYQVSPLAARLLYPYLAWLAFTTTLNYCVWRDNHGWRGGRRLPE

**Q.** `CCN(CC)C(=O)Cc1c(-c2ccc(OCc3cccc(F)c3)cc2)nn2c(C)cc(C)nc12` was tested. Which Ki (Translocator protein [1]) did it give?
**A.** 0.47 nM

**Q.** What about the Activity (C6) of the same compound?
**A.** 281.2%

**Q.** With `CCN(CC)C(=O)Cc1c(-c2ccc(OCC3CC3)cc2)nn2c(C)cc(C)nc12` as the compound, how does the Activity (C6) read?
**A.** 226.3%

**Q.** How did the Activity (C6) turn out when `CCN(CC)C(=O)Cc1c(-c2ccc(OCC3CCCC3)cc2)nn2c(C)cc(C)nc12` was run?
**A.** 173.9%

**Q.** How did the Ki (Translocator protein [2]) turn out when `COc1ccc(OC)c(CN(C(C)=O)c2cc(F)ccc2Oc2ccccc2)c1` was run?
**A.** 0.2 nM

**Q.** For `CCN(CC)C(=O)Cc1c(-c2ccc(OCC(C)C)cc2)nn2c(C)cc(C)nc12`, which Activity (C6) is on record?
**A.** 206.5%

**Q.** For `COc1ccccc1CN(C(C)=O)c1cnccc1Oc1ccccc1`, which Ki (Translocator protein [3]) is on record?
**A.** 0.7 nM

**Q.** What about the Ki (Translocator protein [2]) of the same compound?
**A.** 2.5 nM

**Q.** For `CCN(CC)C(=O)Cc1c(-c2ccc(OCC3CCC3)cc2)nn2c(C)cc(C)nc12`, which Activity (C6) is on record?
**A.** 298.4%

**Q.** With `CCN(CC)C(=O)Cc1c(-c2ccc(OCCc3ccccc3)cc2)nn2c(C)cc(C)nc12` as the compound, how does the Activity (C6) read?
**A.** 254%

**Q.** Which Activity (C6) does the source give for `CCN(CC)C(=O)Cc1c(-c2ccc(OCc3ccc(F)cc3)cc2)nn2c(C)cc(C)nc12` here?
**A.** 311.7%

**Q.** For `CCN(CC)C(=O)Cc1c(-c2ccc(OC3CCCC3)cc2)nn2c(C)cc(C)nc12`, which Ki (Translocator protein [1]) is on record?
**A.** 1.5 nM

**Q.** What about the Activity (C6) of the same compound?
**A.** 273.4%

**Q.** With `CCN(CC)C(=O)Cc1c(-c2ccc(OCc3cccc(C(F)(F)F)c3)cc2)nn2c(C)cc(C)nc12` as the compound, how does the Ki (Translocator protein [1]) read?
**A.** 0.67 nM

**Q.** And the Activity (C6)?
**A.** 230%

**Q.** How did the Activity (C6) turn out when `CCN(CC)C(=O)Cc1c(-c2ccc(OCc3ccccc3F)cc2)nn2c(C)cc(C)nc12` was run?
**A.** 161.5%

**Q.** Which Activity (C6) does the source give for `CCN(CC)C(=O)Cc1c(-c2ccc(OCc3ccccc3)cc2)nn2c(C)cc(C)nc12` here?
**A.** 262.4%

**Q.** `CCN(CC)C(=O)Cc1c(-c2ccc(OC(C)C)cc2)nn2c(C)cc(C)nc12` was tested. Which Activity (C6) did it give?
**A.** 165%

**Q.** `CCN(CC)C(=O)Cc1c(-c2ccc(OC3CCC3)cc2)nn2c(C)cc(C)nc12` was tested. Which Ki (Translocator protein [1]) did it give?
**A.** 0.86 nM

**Q.** And the Activity (C6)?
**A.** 184.3%

**Q.** Which Ki (Translocator protein [1]) does the source give for `CCN(CC)C(=O)Cc1c(-c2ccc(OCc3ccccc3C(F)(F)F)cc2)nn2c(C)cc(C)nc12` here?
**A.** 1.4 nM

**Q.** What about the Activity (C6) of the same compound?
**A.** 331.7%

**Q.** For `CCN(CC)C(=O)Cc1c(-c2ccc(OCc3ccc(C(F)(F)F)cc3)cc2)nn2c(C)cc(C)nc12`, which Ki (Translocator protein [1]) is on record?
**A.** 1.6 nM

**Q.** What about the Activity (C6) of the same compound?
**A.** 189.9%

**Q.** For `CCC(C)N(C)C(=O)c1cc2ccccc2c(-c2ccccc2Cl)n1` (stereo unspecified) [PK-11195], which Activity (C6) is on record?
**A.** 166.5%

**Q.** `CCN(CC)C(=O)Cc1c(-c2ccc(OCC3CCCCC3)cc2)nn2c(C)cc(C)nc12` was tested. Which Activity (C6) did it give?
**A.** 134.2%
